Source: ChEMBL document CHEMBL4052821, “Chemical Modification for Proteolytic Stabilization of the Selective αvβ3 Integrin RGDechi Peptide: in Vitro and in Vivo Activities on Malignant Melanoma Cells” (J Med Chem, 2017)
Activity calls are given as the source filed them. No cut-off for these calls is given here. Where a SMILES comes first, the peptide text is derived from it.

What was measured:
WM266 [1] = test: (§1) Antiadhesive activity in alphavbeta3 integrin overexpressing human WM266 cells assessed as inhibition of cell adhesion onto vitronectin at 50 uM preincubated for 30 mins followed by cell seeding on vitronectin by RTCA relative to control; format: functional
How it was run: (§2)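 WM266 cells (4 × 10^4, RPMI/10% FBS) preincubated 30 min at 4 °C with peptide (50 μM) in adhesion buffer, then seeded on wells coated overnight at 4 °C with 10 μg/mL matrix and blocked with 1.5% BSA. Impedance cell index read every minute over 0–24 h. Adhesion rate taken as slope between two time points, expressed as % of untreated control.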

WM266 [2] = test: (§3) Antiadhesive activity in alphavbeta3 integrin overexpressing human WM266 cells assessed as inhibition of cell adhesion onto fibronectin at 50 uM preincubated for 30 mins followed by cell seeding on fibronectin by RTCA relative to control; format: functional; how it was run: as §2
WM266 [3] = test: (§4) Antiadhesive activity in alphavbeta3 integrin overexpressing human WM266 cells assessed as inhibition of cell binding to anti-alphaVbeta3 antibody at 50 uM after 1 hr by crystal violet staining-based assay relative to control; format: functional
How it was run: (§5)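 Plates coated with anti-αvβ3 antibody LM609 (10 μg/mL). WM266 cells (1.5 × 10^4/well) incubated with peptide (50 μM) for 1 h. Nonadherent cells washed off, adherent cells measured by crystal violet optical density as % of untreated control. At least three independent experiments in duplicate.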

WM266 [4] = test: Antiinvasive activity in alphavbeta3 integrin overexpressing human WM266 cells at 50 uM after 18 hrs by Transwell assay relative to control; format: functional, cell-based
How it was run: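 Transwell inserts (8 μm) coated with ECL Cell Attachment. EDTA-detached WM266 cells (1 × 10^5, serum-free RPMI) with peptide (50 μM) in the upper chamber, 10% FBS RPMI below. Incubated 18 h at 37 °C. Invaded cells formalin-fixed, crystal violet stained and counted in four fields per chamber. Duplicate chambers.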

HeLa = test: Antiadhesive activity in alphavbeta5 integrin overexpressing human HeLa cells assessed as inhibition of cell binding to anti-alphaVbeta5 antibody at 50 uM by RTCA cell index slope-based assay
Serum [5] = test: Metabolic stability in human serum at 1 mg/ml after 3 to 24 hrs by RP-HPLC method; format: ADME, cell-free
How it was run: (§6)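 Peptide solution (1 mg/mL, 160 μL) mixed with 400 μL human serum at 37 °C. Aliquots taken at 1, 2, 4, 8, 24 and 48 h were quenched with 15% TFA and centrifuged. Supernatants analysed by LC–MS, following loss of the intact-peptide peak.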

[6] = (§7) Antiadhesive activity in alphavbeta3 integrin overexpressing human WM266 cells assessed as inhibition of cell adhesion onto vitronectin preincubated for 30 mins followed by cell seeding on vitronectin measured after 1 hr by crystal violet staining-based assay; format: functional
How it was run: (§8)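 Dose–response adhesion: WM266 cells preincubated with increasing peptide concentrations, then seeded on plates precoated with vitronectin or fibronectin (10 μg/mL). Adherent cells quantified after 1 h by crystal violet staining as % of untreated control. IC50 derived from this curve; means ± SE of three independent experiments in triplicate.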

[7] = (§9) Antiadhesive activity in alphavbeta3 integrin overexpressing human WM266 cells assessed as inhibition of cell adhesion onto fibronectin preincubated for 30 mins followed by cell seeding on fibronectin measured after 1 hr by crystal violet staining-based assay; format: functional; how it was run: as §8
[8] = as §4; format: functional; conditions: WM266, 1 h; how it was run: as §5
[9] = Antimigratory activity in alphavbeta3 integrin overexpressing human WM266 cells at 50 uM after 24 hrs by wound healing assay relative to control; format: functional
How it was run: (§10)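 Confluent WM266 monolayers scratched with a pipette tip, washed with PBS, then given medium containing peptide (50 μM). Phase-contrast images taken at 0, 24 and 48 h. Wound width expressed as % of the 0 h value. Three experiments in triplicate.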

[10] = Antimigratory activity in alphavbeta3 integrin overexpressing human WM266 cells at 50 uM after 48 hrs by wound healing assay relative to control; format: functional; how it was run: as §10
[11] = In vivo tumor uptake in CD1 nu/nu athymic mouse xenografted with alphavbeta3 integrin overexpressing human WM266 cells using NIR750 labeled compound at 1 nmol, iv after 3 to 24 hrs by fluorescence molecular tomography; format: ADME, organism-based, Neoplasm
How it was run: (§11)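 Peptides conjugated to VivoTag-S 750 NHS ester. 10 × 10^6 WM266 cells implanted in the right flank of CD1 nu/nu mice, fed alfalfa-free chow. At about 0.5 cm3 tumour volume, 1 nmol conjugate given i.v. (3 mice/group) under isoflurane. Whole-body FMT imaging at 3, 5 and 24 h, reported as tumour ROI counts/energy. Tumours excised at 24 h for ex vivo FMT.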

Serum [12] = test: Metabolic stability in human serum at 1 mg/ml after 48 hrs by RP-HPLC method; format: ADME, cell-free; how it was run: as §6
[13] = as §1; format: functional; how it was run: as §2
[14] = as §3; format: functional; how it was run: as §2
WM266 [15] = test: Antiadhesive activity in alphavbeta3 integrin overexpressing human WM266 cells assessed as inhibition of cell adhesion onto collagen 1 at 50 uM preincubated for 30 mins followed by cell seeding on collagen 1 by RTCA; format: functional, cell-based; how it was run: as §2
WM266 [16] = test: as §7; format: functional; how it was run: as §8
WM266 [17] = test: as §9; format: functional; how it was run: as §8
[18] = target: Integrin alpha-V/beta-3 (Homo sapiens) (UniProt P05106+P06756); test: Competitive binding affinity to alphavbeta3 integrin in human WM266 cells using NIR750-labeled compound at 1 nmole after 1 hr in presence of excess of unlabeled compound by DAPI staining-based confocal microscopic method; format: cell-based
How it was run: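 WM266 cells on coverslips incubated with 1 nmol NIR750-labelled peptide in DPBS/5% FBS for 1 h at 4 °C. For competition, cells were first preincubated 1 h at 4 °C with 1000-fold excess unlabelled parent. Cells fixed, DAPI-stained and immunostained for αvβ3, then imaged by confocal microscopy. Colocalization scored by Manders' coefficients.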

[19] = Ex vivo tumor uptake in CD1 nu/nu athymic mouse xenografted with alphavbeta3 integrin overexpressing human WM266 cells using NIR750 labeled compound at 1 nmol, iv after 24 hrs by fluorescence molecular tomography; format: ADME, organism-based, Neoplasm; how it was run: as §11

Stability (Serum [5])	Drug uptake [11]	Stability (Serum [12])	Activity [18]	Drug uptake [19]	Compound	inhibition (WM266 [1])	inhibition (WM266 [2])	inhibition (WM266 [3])	Activity (WM266 [4])	inhibition (HeLa)	IC50 [6] [µM]	IC50 [7] [µM]	inhibition at 50 µM [8] [%]	Activity [9] [%]	Activity [10] [%]	inhibition at 50 µM [13] [%]	inhibition at 50 µM [14] [%]	inhibition (WM266 [15])	inhibition (WM266 [16])	inhibition (WM266 [17])
–	–	–	–	–	N=C(N)NCCC[C@@H]1NC(=O)CNC(=O)[C@H](CC(=O)O)NC(=O)[C@@H](Cc2ccccc2)NC(=O)[C@H](CCCCN)NC1=O	Active	Active	Active	Active	Active	–	–	–	–	–	–	–	–	–	–
Unstable	Active	–	–	–	CSCC[C@H](NC(=O)CC[C@@H]1NC(=O)[C@H](CC(=O)O)NC(=O)CNC(=O)[C@H](CCCNC(=N)N)NC(=O)[C@H](CCCCN)NC1=O)C(=O)N[C@@H](CC(=O)O)C(=O)N[C@@H](CC(=O)O)C(=O)N1CCC[C@H]1C(=O)NCC(=O)N[C@@H](CCCNC(=N)N)C(=O)N[C@@H](CC(N)=O)C(=O)N1CCC[C@H]1C(=O)N[C@@H](Cc1cnc[nH]1)C(=O)N[C@@H](CCCCNC(N)=O)C(=O)NCC(=O)N1CCC[C@H]1C(=O)N[C@@H](C)C(=O)N[C@H](C(=O)O)[C@@H](C)O (HELM PEPTIDE1{M.D.D.P.G.R.N.P.H.[NC(=O)NCCCC[C@H](N[*:1])C(=O)[*:2]].G.P.A.T}|PEPTIDE2{R.G.D.E.K}$PEPTIDE1,PEPTIDE2,1:R1-4:R3|PEPTIDE2,PEPTIDE2,1:R1-5:R2$$$V2.0)	–	–	–	Active	inactive	25.5	53	40	31	20	–	–	–	–	–
–	Active	Stable	Active	Active	CSCC[C@H](NC(=O)CC[C@@H]1NC(=O)[C@H](CC(=O)O)NC(=O)CNC(=O)[C@H](CCCNC(=N)N)NC(=O)[C@H](CCCCN)NC1=O)C(=O)N[C@@H](CC(=O)O)C(=O)N[C@@H](CC(=O)O)C(=O)N1CCC[C@H]1C(=O)NCC(=O)N[C@@H](CCCNC(=N)N)C(=O)N[C@@H](CC(N)=O)C(=O)N1CCC[C@H]1C(=O)N[C@@H](Cc1cnc[nH]1)C(=O)N[C@@H](CCCCNC(N)=O)C(=O)NCC(=O)N1CCC[C@H]1CN[C@@H](C)C(=O)N[C@H](C(=O)O)[C@@H](C)O (HELM PEPTIDE1{M.D.D.P.G.R.N.P.H.[NC(=O)NCCCC[C@H](N[*:1])C(=O)[*:2]].G.[C[C@H](NC[C@@H]1CCCN1[*:1])C(=O)N[C@H](C(=O)O)[C@@H](C)O]}|PEPTIDE2{R.G.D.E.K}$PEPTIDE1,PEPTIDE2,1:R1-4:R3|PEPTIDE2,PEPTIDE2,1:R1-5:R2$$$V2.0)	–	–	–	Active	inactive	5.2	20.7	40	54	33	55	33	inactive	Dose-dependent effect	Dose-dependent effect
